Results published in ChEMBL document CHEMBL4043075, “Development of Fluorinated Analogues of Perhexiline with Improved Pharmacokinetic Properties and Retained Efficacy” (J Med Chem, 2017).

Key:
[1] = target: T1, Carnitine O-palmitoyltransferase 1, muscle isoform (Rattus norvegicus, UniProt Q63704); test: Inhibition of Wistar rat heart mitochondrial CPT-1 assessed as reduction in conversion of palmitoyl CoA and L-carnitine into palmitoylcarnitine preincubated for 3 mins followed by L-carnitine and palmitoyl CoA addition measured for 3.5 mins by spectrophotometric analysis
T1 sequence (Q63704 whole entry): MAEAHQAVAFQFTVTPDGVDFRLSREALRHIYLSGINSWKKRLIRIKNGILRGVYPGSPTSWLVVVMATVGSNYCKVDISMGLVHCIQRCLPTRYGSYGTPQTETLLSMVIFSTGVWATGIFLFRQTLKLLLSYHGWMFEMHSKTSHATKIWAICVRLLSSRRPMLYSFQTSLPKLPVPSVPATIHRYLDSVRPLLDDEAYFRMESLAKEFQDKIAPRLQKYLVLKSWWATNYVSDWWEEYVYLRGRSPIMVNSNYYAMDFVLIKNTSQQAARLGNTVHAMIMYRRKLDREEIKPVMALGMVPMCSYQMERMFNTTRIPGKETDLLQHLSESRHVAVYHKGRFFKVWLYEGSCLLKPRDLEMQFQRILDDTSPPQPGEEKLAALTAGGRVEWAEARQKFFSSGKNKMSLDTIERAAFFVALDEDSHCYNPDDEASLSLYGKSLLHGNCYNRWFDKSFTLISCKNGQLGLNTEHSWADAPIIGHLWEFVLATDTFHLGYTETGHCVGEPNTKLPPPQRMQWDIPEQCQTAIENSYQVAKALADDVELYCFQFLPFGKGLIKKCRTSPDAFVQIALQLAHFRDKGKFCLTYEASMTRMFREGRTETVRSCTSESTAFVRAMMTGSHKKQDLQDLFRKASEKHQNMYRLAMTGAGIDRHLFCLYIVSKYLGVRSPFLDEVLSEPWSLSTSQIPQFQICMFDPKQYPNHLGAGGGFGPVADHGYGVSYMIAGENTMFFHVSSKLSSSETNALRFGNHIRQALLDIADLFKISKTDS

[2] = Half life in Sprague-Dawley rat liver microsomes at 3 uM up to 45 mins in presence of NADPH by LC-MS/MS analysis; assay type: ADME, microsome
[3] = Half life in human liver microsomes at 3 uM up to 45 mins in presence of NADPH by LC-MS/MS analysis; assay type: ADME, microsome
[4] = Ratio of drug level in myocardium to plasma in BALB/c mouse at 10 mg/kg, po administered via gavage every 24 hrs for 7 days measured 1 hr post last dose by LC-MS/MS analysis; assay type: ADME, organism-based; conditions: myocardium and plasma
Method in brief: (§1)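 Male BALB/c mice, daily oral gavage at 10 mg/kg. Plasma and myocardium sampled 1, 4, 8 and 24 h after dosing, n = 3 per timepoint. […] Myocardium:plasma ratios taken from drug concentration or from AUC. Student's t-test used.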

[5] = Plasma concentration in Sprague-Dawley rat at 10 mg/kg, po administered via gavage every 24 hrs measured at 2 hrs post last dose by LC-MS/MS analysis; assay type: ADME, organism-based
Method in brief: (§2)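 Male Sprague-Dawley rats, daily oral dosing at 10 mg/kg. Plasma sampled at 1, 2, 4, 8 and 24 h after dosing, n = 3 per timepoint. Myocardium measured at 1 and 8 h. Myocardium:plasma ratio taken from drug concentration.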

[6] = Ratio of drug level in myocardium to plasma in BALB/c mouse at 10 mg/kg, po administered via gavage every 24 hrs for 7 days measured 8 hrs post last dose by LC-MS/MS analysis; assay type: ADME, organism-based; conditions: myocardium and plasma; method in brief: as §1
Heart [7] = test: Cardioprotective activity in Langendorff perfused C57BL/6 mouse heart assessed as increase in cardiac contractility at 2 uM perfused for 30 mins in presence of high fat relative to control; assay type: functional
Method in brief: (§3)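 Isolated C57BL/6 hearts (25-30 g) retrogradely perfused at constant 80 mmHg, 37 °C, 95% O2/5% CO2, with modified Krebs containing 1.2 mM sodium palmitate conjugated to 3% BSA. After 10 min stabilisation, 30 min perfusion with control buffer or compound at 2 or 10 µM. LVdP/dt max and min derived from LV pressure over 40 min; mean ± SEM, n = 12-19, 1-way ANOVA with Bonferroni.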

[8] = Drug uptake in BALB/c mouse myocardium at 10 mg/kg, po administered via gavage every 24 hrs for 7 days measured 1 hr post last dose by LC-MS/MS analysis; assay type: ADME, organism-based; conditions: read-out: Drug uptake; method in brief: as §1
[9] = Drug uptake in Sprague-Dawley rat myocardium at 10 mg/kg, po administered via gavage every 24 hrs measured at 1 hr post last dose by LC-MS/MS analysis; assay type: ADME, organism-based; conditions: read-out: Drug uptake; method in brief: as §2
[10] = Plasma concentration in BALB/c mouse at 10 mg/kg, po administered via gavage every 24 hrs for 7 days measured 4 hrs post last dose by LC-MS/MS analysis; assay type: ADME, organism-based; method in brief: as §1
[11] = Ratio of drug level in myocardium to plasma in BALB/c mouse at 10 mg/kg, po administered via gavage every 24 hrs for 7 days measured 4 hrs post last dose by LC-MS/MS analysis; assay type: ADME, organism-based; conditions: myocardium and plasma; method in brief: as §1
[12] = Plasma concentration in Sprague-Dawley rat at 10 mg/kg, po administered via gavage every 24 hrs measured at 8 hrs post last dose by LC-MS/MS analysis; assay type: ADME, organism-based; method in brief: as §2
[13] = Drug uptake in Sprague-Dawley rat myocardium at 10 mg/kg, po administered via gavage every 24 hrs measured at 8 hrs post last dose by LC-MS/MS analysis; assay type: ADME, organism-based; conditions: read-out: Drug uptake; method in brief: as §2
[14] = AUC (0 to 24 hrs) in BALB/c mouse plasma at 10 mg/kg, po administered via gavage every 24 hrs for 7 days measured post last dose by LC-MS/MS analysis; assay type: ADME, organism-based; parameters: dose 10 mg/kg, time < 24 hr, route oral; method in brief: as §1
[15] = Ratio of AUC (0 to 24 hrs) in myocardium to plasma in BALB/c mouse at 10 mg/kg, po administered via gavage every 24 hrs for 7 days measured post last dose by LC-MS/MS analysis; assay type: ADME, organism-based; conditions: myocardium and plasma, read-out: Ratio AUC; method in brief: as §1
CYP2D6 = CYP2D6 (Homo sapiens, UniProt P10635); test: Drug metabolism assessed as human CYP2D6-mediated compound degradation by measuring half life at 5 uM up to 45 mins in presence of NADPH by LC-MS/MS analysis; assay type: ADME
[16] = Plasma concentration in Sprague-Dawley rat at 10 mg/kg, po administered via gavage every 24 hrs measured at 4 hrs post last dose by LC-MS/MS analysis; assay type: ADME, organism-based; method in brief: as §2
[17] = Drug uptake in BALB/c mouse myocardium at 10 mg/kg, po administered via gavage every 24 hrs for 7 days measured 8 hrs post last dose by LC-MS/MS analysis; assay type: ADME, organism-based; conditions: read-out: Drug uptake; method in brief: as §1
[18] = Ratio of drug level in myocardium to plasma in Sprague-Dawley rat at 10 mg/kg, po administered via gavage every 24 hrs measured at 1 hr post dose by LC-MS/MS analysis; assay type: ADME, organism-based; conditions: myocardium and plasma; method in brief: as §2
[19] = Ratio of drug level in myocardium to plasma in Sprague-Dawley rat at 10 mg/kg, po administered via gavage every 24 hrs measured at 8 hrs post dose by LC-MS/MS analysis; assay type: ADME, organism-based; conditions: myocardium and plasma; method in brief: as §2
[20] = AUC (0 to 24 hrs) in BALB/c mouse myocardium at 10 mg/kg, po administered via gavage every 24 hrs for 7 days measured post last dose by LC-MS/MS analysis; assay type: ADME, organism-based; parameters: time < 24 hr, dose 10 mg/kg, route oral; method in brief: as §1
[21] = Plasma concentration in BALB/c mouse at 10 mg/kg, po administered via gavage every 24 hrs for 7 days measured 8 hrs post last dose by LC-MS/MS analysis; assay type: ADME, organism-based; method in brief: as §1
[22] = Drug uptake in BALB/c mouse myocardium at 10 mg/kg, po administered via gavage every 24 hrs for 7 days measured 4 hrs post last dose by LC-MS/MS analysis; assay type: ADME, organism-based; conditions: read-out: Drug uptake; method in brief: as §1
Heart [23] = test: Cardioprotective activity in Langendorff perfused C57BL/6 mouse heart assessed as increase in cardiac relaxation at 2 uM perfused for 30 mins in presence of high fat relative to control; assay type: functional; method in brief: as §3
[24] = Plasma concentration in BALB/c mouse at 10 mg/kg, po administered via gavage every 24 hrs for 7 days measured at 1 hr post last dose by LC-MS/MS analysis; assay type: ADME, organism-based; method in brief: as §1
[25] = Plasma concentration in Sprague-Dawley rat at 10 mg/kg, po administered via gavage every 24 hrs measured at 1 hr post dose by LC-MS/MS analysis; assay type: ADME, organism-based; method in brief: as §2
[26] = Stability of the compound in pH 7.4 PBS buffer at 37 degC after 1 hr; assay type: physicochemical; conditions: pH 7.4, 1 h
Method in brief: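 Compound incubated 1 h in pH 7.4 PBS at 37 °C, then checked for decomposition.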

Sequence of CYP2D6 (P10635 whole entry): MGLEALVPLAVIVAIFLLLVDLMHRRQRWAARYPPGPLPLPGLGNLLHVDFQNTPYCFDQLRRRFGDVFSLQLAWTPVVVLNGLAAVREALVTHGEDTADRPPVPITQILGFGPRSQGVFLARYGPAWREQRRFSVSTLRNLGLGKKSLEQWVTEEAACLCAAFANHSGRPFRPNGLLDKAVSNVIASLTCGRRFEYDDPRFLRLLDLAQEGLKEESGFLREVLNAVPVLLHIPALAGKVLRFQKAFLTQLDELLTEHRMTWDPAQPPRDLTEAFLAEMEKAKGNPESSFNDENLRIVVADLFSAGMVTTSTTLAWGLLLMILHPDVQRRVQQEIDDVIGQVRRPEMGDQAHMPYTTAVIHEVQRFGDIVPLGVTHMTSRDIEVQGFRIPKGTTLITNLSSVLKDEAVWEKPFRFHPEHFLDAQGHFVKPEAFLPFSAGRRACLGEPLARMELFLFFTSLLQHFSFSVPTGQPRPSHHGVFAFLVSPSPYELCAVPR

## C1CCC(C(CC2CCCCN2)C2CCCCC2)CC1.O=C(O)/C=C\C(=O)O (centres undefined) [PERHEXILINE MALEATE]
[1]
  IC50: 32 µM
[2]
  half-life at 3 µM: 0.167 h
[3]
  half-life at 3 µM: 1.63 h

## C1CCC(C(CC2CCCCN2)C2CCCCC2)CC1 (racemic) [PERHEXILINE]
[4]
  Kp at 1 h: 5.7
[5]
  concentration at 2 h: 113 ng/mL
[6]
  Kp at 8 h: 4.8
Heart [7]
  fold change (FC): 2.1
[8]
  concentration at 1 h: 664 ng/mL
[9]
  concentration at 1 h: 1900 ng/mL
[1]
  IC50: 11 µM
[10]
  concentration at 4 h: 28.3 ng/mL
[11]
  Kp at 4 h: 4.9
[12]
  concentration at 8 h: 31.4 ng/mL
[13]
  concentration at 8 h: 361 ng/mL
[14]
  AUC at 24 h: 876 ng·h/mL
[15]
  Kp: 2.4
CYP2D6
  half-life at 5 µM: 0.233 h
[16]
  concentration at 4 h: 97.4 ng/mL
[2]
  half-life at 3 µM: 0.35 h
[3]
  half-life at 3 µM: 1.67 h
[17]
  concentration at 8 h: 29.2 ng/mL
[18]
  Kp at 1 h: 19
[19]
  Kp at 8 h: 11.5
[20]
  AUC at 24 h: 2110 ng·h/mL
[21]
  concentration at 8 h: 6 ng/mL
[22]
  concentration at 4 h: 126 ng/mL
Heart [23]
  fold change (FC): 3.2
[24]
  concentration at 1 h: 116 ng/mL
[25]
  concentration at 1 h: 99.9 ng/mL

## FC1(F)CCCC(C(CC2CCCCN2)C2CCCCC2)C1 (centres undefined)
[1]
  IC50: 215 µM
[26]
  Stability: Stable
[2]
  half-life at 3 µM: 0.583 h
[3]
  half-life at 3 µM: > 2.5 h

## OC1CCC(C(CC2CCCCN2)C2CCCCC2)CC1 (centres undefined)
[1]
  IC50: 475 µM

## FC1(F)CCC(C(CC2CCCCN2)C2CCC(F)(F)CC2)CC1 (centres undefined)
[1]
  IC50: 88 µM
CYP2D6
  half-life at 5 µM: > 2.5 h
[26]
  Stability: Stable
[2]
  half-life at 3 µM: > 25 h
[3]
  half-life at 3 µM: > 66.7 h
